Measured values: ChEMBL document CHEMBL1132288, “Synthesis and in vitro pharmacology of a series of new chiral histamine H3-receptor ligands: 2-(R and S)-Amino-3-(1H-imidazol-4(5)-yl)propyl ether derivatives” (J Med Chem, 1999)
Calls of active or inactive are those of the source. No cut-off for these calls is given here.

Experiments:
[1] = target: Histamine H3 receptor (Rattus norvegicus) (UniProt Q9QYN8); conditions: filed as antagonist; 10e-5 M
[2] = target: Histamine H3 receptor (Rattus norvegicus) (UniProt Q9QYN8); conditions: filed as antagonist, 10e-6 M
[3] = target: Histamine H3 receptor (Rattus norvegicus) (UniProt Q9QYN8); conditions: Striatum, 10e-5 M
[4] = target: Histamine H3 receptor (Rattus norvegicus) (UniProt Q9QYN8); conditions: Striatum, filed as antagonist, 10e-6 M
[5] = target: Histamine H3 receptor (Rattus norvegicus) (UniProt Q9QYN8); assay: Binding affinity for Histamine H3 receptor
Summary of the method: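 Affinity for the H3 receptor measured in an in vitro binding assay by displacement of the radioligand [3H]R-(α)-methylhistamine.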

Histamine H3 receptor [6] = target: T1, Histamine H3 receptor (Rattus norvegicus, UniProt Q9QYN8); assay: Binding affinity of compound against Histamine H3 receptor
Summary of the method: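 Displacement of the radioligand [3H]R-(α)-methylhistamine from the histamine H3 receptor in an in vitro receptor binding assay.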

[7] = target: Histamine H3 receptor (Rattus norvegicus) (UniProt Q9QYN8); assay: Agonistic activity, Histamine H3 receptor dependent activation of G-proteins with GTP gamma-[35S] autoradiography of rat cortical tissue sections. at 10e-5 M conc.;no response above basal; type: functional
Summary of the method: (§1)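 Rat brain tissue sections were incubated with the test compound at the stated concentrations together with GTPγ[35S], then washed and dried. Film autoradiograms were digitized and quantified against [14C] standards. Responses were read from cerebral cortex and striatum, four animals per region, with cerebellum (no H3 receptors) as a nonspecific-effect control.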

[8] = target: Histamine H3 receptor (Rattus norvegicus) (UniProt Q9QYN8); assay: Agonistic activity, Histamine H3 receptor dependent activation of G-proteins with GTP gamma-[35S] autoradiography of rat striatal tissue sections. at 10e-5 M conc.;no response above basal; type: functional
Summary of the method: as §1

[9] = target: Histamine H3 receptor (Rattus norvegicus) (UniProt Q9QYN8); assay: Agonistic activity, Histamine H3 receptor dependent activation of G-proteins with GTP gamma-[35S] autoradiography of rat cortical tissue sections. at 10e-5 M conc; maximal response; type: functional; conditions: filed as agonist
Summary of the method: as §1

[10] = target: Histamine H3 receptor (Rattus norvegicus) (UniProt Q9QYN8); assay: Agonistic activity, Histamine H3 receptor dependent activation of G-proteins with GTP gamma-[35S] autoradiography of rat striatal tissue sections. at 10e-5 M conc.; maximal response; type: functional; conditions: filed as agonist
Summary of the method: as §1

[11] = target: Histamine H3 receptor (Rattus norvegicus) (UniProt Q9QYN8); assay: Agonistic activity, Histamine H3 receptor dependent activation of G-proteins with GTP gamma-[35S] autoradiography of rat cortical tissue sections. at 10e-5 M conc.; maximal response; type: functional; conditions: filed as agonist
Summary of the method: as §1

[12] = target: Histamine H3 receptor (Rattus norvegicus) (UniProt Q9QYN8); conditions: filed as agonist; 10e-5 M
[13] = target: Histamine H3 receptor (Rattus norvegicus) (UniProt Q9QYN8); conditions: filed as antagonist; 10e-6 M
[14] = target: Histamine H3 receptor (Rattus norvegicus) (UniProt Q9QYN8); conditions: filed as antagonist; 10e-5 M; remark: listed apart in the source
[15] = target: Histamine H3 receptor (Rattus norvegicus) (UniProt Q9QYN8); conditions: Striatum; filed as antagonist; 10e-5 M
[16] = target: Histamine H3 receptor (Rattus norvegicus) (UniProt Q9QYN8); conditions: 10e-8 M
[17] = target: Histamine H3 receptor (Rattus norvegicus) (UniProt Q9QYN8); conditions: Striatum; 10e-8 M
[18] = target: Histamine H3 receptor (Rattus norvegicus) (UniProt Q9QYN8); conditions: filed as antagonist
[19] = target: Histamine H3 receptor (Rattus norvegicus) (UniProt Q9QYN8); conditions: filed as antagonist; 10e-6 M; remark: listed apart in the source
[20] = target: Histamine H3 receptor (Rattus norvegicus) (UniProt Q9QYN8); conditions: filed as antagonist; remark: listed apart in the source
[21] = target: Histamine H3 receptor (Rattus norvegicus) (UniProt Q9QYN8); conditions: Striatum; filed as antagonist; 10e-6 M
Histamine H3 receptor [22] = target: T1, Histamine H3 receptor; assay: PKi was measured by Histamine H3 receptor binding assay (N-alpha-MeHA) on rat cerebral cortex.; type: tissue-based
Summary of the method: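 Affinity measured by displacement of the radioligand [3H]R-(α)-methylhistamine in an in vitro H3-receptor binding assay.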

[23] = target: Histamine H3 receptor (Rattus norvegicus) (UniProt Q9QYN8); assay: Agonistic activity, Histamine H3 receptor dependent activation of G-proteins with GTP gamma-[35S] autoradiography of rat striatal tissue sections. at 10e-5 M conc.; half-maximal response; type: functional; conditions: filed as partial agonist
Summary of the method: as §1

[24] = target: Histamine H3 receptor (Rattus norvegicus) (UniProt Q9QYN8); assay: Agonistic activity, Histamine H3 receptor dependent activation of G-proteins with GTP gamma-[35S] autoradiography of rat cortical tissue sections. at 10e-5 M conc.; half-maximal response; type: functional; conditions: filed as partial agonist
Summary of the method: as §1

[25] = target: Histamine H3 receptor (Rattus norvegicus) (UniProt Q9QYN8); conditions: filed as antagonist; 10e-8 M
[26] = target: Histamine H3 receptor (Rattus norvegicus) (UniProt Q9QYN8); conditions: Striatum; filed as antagonist; 10e-8 M
[27] = target: Histamine H3 receptor (Rattus norvegicus) (UniProt Q9QYN8); assay: Agonistic activity, Histamine H3 receptor dependent activation of G-proteins with GTP gamma-[35S] autoradiography of rat cortical tissue sections. at 10e-5 M conc.; weak response (between half-maximal and basal; type: functional; conditions: filed as partial agonist
Summary of the method: as §1

[28] = target: Histamine H3 receptor (Rattus norvegicus) (UniProt Q9QYN8); assay: Agonistic activity, H3-receptor dependent activation of G-proteins with GTP gamma-[35S] autoradiography of rat striatal tissue sections. at 10e-5 M conc.; maximal response; type: functional; conditions: filed as agonist
Summary of the method: as §1

[29] = target: Histamine H3 receptor (Rattus norvegicus) (UniProt Q9QYN8); assay: Agonistic activity, H3-receptor dependent activation of G-proteins with GTP gamma-[35S] autoradiography of rat cortical tissue sections. at 10e-5 M conc.; maximal response; type: functional; conditions: filed as agonist
Summary of the method: as §1

T1 sequence (Q9QYN8 whole entry): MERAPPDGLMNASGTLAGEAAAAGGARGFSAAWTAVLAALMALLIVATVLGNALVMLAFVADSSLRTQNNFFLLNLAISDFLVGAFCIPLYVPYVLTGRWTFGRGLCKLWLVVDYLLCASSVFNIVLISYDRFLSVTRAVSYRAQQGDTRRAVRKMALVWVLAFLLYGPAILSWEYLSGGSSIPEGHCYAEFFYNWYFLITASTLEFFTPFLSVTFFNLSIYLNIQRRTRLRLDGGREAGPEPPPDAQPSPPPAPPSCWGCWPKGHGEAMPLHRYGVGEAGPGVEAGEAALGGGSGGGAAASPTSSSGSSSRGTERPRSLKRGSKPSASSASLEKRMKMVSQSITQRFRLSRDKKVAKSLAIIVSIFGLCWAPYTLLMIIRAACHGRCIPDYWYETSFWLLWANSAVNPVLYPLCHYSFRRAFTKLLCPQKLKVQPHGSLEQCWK
Histamine H3 receptor (Rattus norvegicus), sequence (Q9QYN8 whole entry): as above

Structure (SMILES): NCCc1c[nH]cn1.N[C@H](COCc1ccc(Br)cc1)Cc1c[nH]cn1
- Antagonist activity [1]: Partial antagonist
- Antagonist activity [2]: Antagonist
- Antagonist activity [3]: Partial agonist
- Antagonist activity [4]: Antagonist

Structure (SMILES): N=C(N)SCCc1c[nH]cn1
- pD2 [5]: 8.1

Structure (SMILES): N[C@@H](Cc1ccccc1)C(=O)N[C@H]1C[C@@H]1c1c[nH]cn1
- Ki (Histamine H3 receptor [6]): 20 nM

Structure (SMILES): NCCc1c[nH]cn1.N[C@@H](COCc1ccc(Br)cc1)Cc1c[nH]cn1
- Antagonist activity [1]: Partial antagonist
- Antagonist activity [2]: Antagonist
- Antagonist activity [3]: Partial agonist
- Antagonist activity [4]: Antagonist

Structure (SMILES): N[C@H]1C[C@@H]1c1c[nH]cn1 [VUF-5297]
- Ki (Histamine H3 receptor [6]): 25.1 nM

Structure (SMILES): CNCCc1cnc[nH]1
- pD2 [5]: 7.7

Structure (SMILES): N[C@@H](COCc1ccc(I)cc1)Cc1c[nH]cn1
- Agonistic activity [7]: inactive
- Agonistic activity [8]: inactive

Structure (SMILES): N[C@@H](Cc1ccccc1)C(=O)N[C@@H]1C[C@H]1c1c[nH]cn1
- pD2 [5]: 8.7

Structure (SMILES): C[C@@H]1NCC[C@H]1c1c[nH]cn1
- pD2 [5]: 7.1

Structure (SMILES): N[C@@H](COCC1CCCCC1)Cc1c[nH]cn1
- Agonistic activity [9]: Agonist
- Agonistic activity [10]: Agonist

Structure (SMILES): NCCc1c[nH]cn1
- Agonistic activity [10]: Agonist
- Agonistic activity [11]: Agonist
- pD2 [5]: 7.2
- Agonist activity [12]: Agonist
- Antagonist activity [13]: Antagonist

Structure (SMILES): C[C@H]1NCC[C@@H]1c1c[nH]cn1
- pD2 [5]: 7.1

Structure (SMILES): N[C@@H]1C[C@H]1c1cnc[nH]1 [VUF-5296]
- Ki (Histamine H3 receptor [6]): 3.16 nM

Structure (SMILES): N[C@@H](Cc1ccccc1)C(=O)NCCc1c[nH]cn1
- Ki (Histamine H3 receptor [6]): 100 nM

Structure (SMILES): c1nc(CC2CCNCC2)c[nH]1
- pD2 [5]: 8

Structure (SMILES): NCCc1c[nH]cn1.N[C@@H](COCC1CCCCC1)Cc1c[nH]cn1
- Antagonist activity [14]: Antagonist
- Antagonist activity [2]: Antagonist
- Antagonist activity [15]: Antagonist
- Antagonist activity [4]: Antagonist

Structure (SMILES): Ic1ccc(COCCCc2c[nH]cn2)cc1.NCCc1c[nH]cn1
- Antagonist activity [16]: inactive
- Antagonist activity [17]: inactive

Structure (SMILES): NCCc1c[nH]cn1.N[C@@H](COCc1ccccc1)Cc1c[nH]cn1
- Antagonist activity [14]: Antagonist
- Antagonist activity [2]: Antagonist
- Antagonist activity [15]: Antagonist
- Antagonist activity [4]: Antagonist

Structure (SMILES): NCCc1c[nH]cn1.N[C@H](COCc1ccc(I)cc1)Cc1c[nH]cn1
- Antagonist activity [18]: Partial antagonist
- Antagonist activity [19]: Partial antagonist
- Antagonist activity [20]: Partial antagonist
- Antagonist activity [21]: Partial antagonist

Structure (SMILES): NCCc1c[nH]cn1.N[C@H](COCC1CCCCC1)Cc1c[nH]cn1
- Antagonist activity [14]: Antagonist
- Antagonist activity [2]: Antagonist
- Antagonist activity [15]: Antagonist
- Antagonist activity [4]: Antagonist

Structure (SMILES): c1ccc(COCCCc2c[nH]cn2)cc1 [PROXYFAN]
- Ki (Histamine H3 receptor [22]): 5.01 nM

Structure (SMILES): N[C@H](/C=C\[C@@H]1C[C@H]1c1c[nH]cn1)CC1CCCCC1
- Ki (Histamine H3 receptor [6]): 100 nM

Structure (SMILES): N[C@@H](COCc1ccc(Br)cc1)Cc1c[nH]cn1
- Agonistic activity [23]: Partial agonist
- Agonistic activity [24]: Partial agonist

Structure (SMILES): NCCc1c[nH]cn1.N[C@@H](COCc1ccc(I)cc1)Cc1c[nH]cn1
- Antagonist activity [1]: Partial antagonist
- Antagonist activity [2]: Antagonist
- Antagonist activity ([3]; filed as antagonist): Partial agonist
- Antagonist activity [4]: Antagonist

Structure (SMILES): NCCc1c[nH]cn1.S=C(NC1CCCCC1)N1CCC(c2c[nH]cn2)CC1
- Antagonist activity [25]: Agonist
- Antagonist activity [26]: Antagonist

Structure (SMILES): C[C@@H](N)Cc1c[nH]cn1
- pD2 [5]: 8.4

Structure (SMILES): N[C@H](Cc1ccccc1)C(=O)NCCc1c[nH]cn1
- Ki (Histamine H3 receptor [6]): > 10000 nM

Structure (SMILES): N[C@H](COCc1ccccc1)Cc1c[nH]cn1
- Agonistic activity [27]: Partial agonist
- Agonistic activity [23]: Partial agonist

Structure (SMILES): NCCc1c[nH]cn1.N[C@H](COCc1ccccc1)Cc1c[nH]cn1
- Antagonist activity [14]: Antagonist
- Antagonist activity [2]: Antagonist
- Antagonist activity [15]: Antagonist
- Antagonist activity [4]: Antagonist

Structure (SMILES): N[C@H](/C=C/[C@@H]1C[C@H]1c1c[nH]cn1)CC1CCCCC1
- Ki (Histamine H3 receptor [6]): 0.398 nM

Structure (SMILES): C[C@H](N)[C@@H](C)c1c[nH]cn1
- pD2 [5]: 6.5

Structure (SMILES): N[C@H](COCc1ccc(Br)cc1)Cc1c[nH]cn1
- Agonistic activity [23]: Partial agonist
- Agonistic activity [24]: Partial agonist

Structure (SMILES): NCCCCCc1c[nH]cn1
- Agonistic activity [28]: Agonist
- Agonistic activity [29]: Agonist

Structure (SMILES): N[C@@H](COCc1ccccc1)Cc1c[nH]cn1
- Agonistic activity [7]: inactive
- Agonistic activity [8]: inactive

Structure (SMILES): CC(C)(C)CCC#C[C@@H]1C[C@H]1c1c[nH]cn1 [CIPRALISANT]
- pD2 [5]: 8.5
- Ki (Histamine H3 receptor [6]): 0.126 nM

Structure (SMILES): N[C@H](COCc1ccc(I)cc1)Cc1c[nH]cn1
- Agonistic activity [7]: inactive
- Agonistic activity [8]: inactive

Structure (SMILES): C[C@H](c1c[nH]cn1)[C@@H](C)N
- pD2 [5]: 8.5

Structure (SMILES): N=C(N)CCCc1c[nH]cn1
- pD2 [5]: 9

Structure (SMILES): N[C@H](COCC1CCCCC1)Cc1c[nH]cn1
- Agonistic activity [10]: Agonist
- Agonistic activity [11]: Agonist

Structure (SMILES): N=C(NCc1ccc(Cl)cc1)SCCCc1c[nH]cn1.NCCc1c[nH]cn1
- Antagonist activity [16]: inactive
- Antagonist activity [17]: inactive
